Shown are actives, neighbours in structure and some others; about 2.4% of the full set was active somewhere.
aDG glyco up: alpha-DG glycosylation activation. Pro5-aDG cells, alpha-DG glycosylation AlphaScreen (IIH6); 0% Pro5, 100% B10-LARGE cell signal. activation, % at 10 µM. 360,000 compounds, 0.22% hits. AID 624168;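 active means activation of at least 8% versus controls, or a plate z-score of at least 8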;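 further: Pro5 are CHO cells carrying HIG-tagged alpha-DG that lacks glycosylation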
MC4R barr agon: human MC4R agonism via beta-arrestin | 360,000 compounds, 0.98% hits | U2OS MC4R beta-arrestin complementation, luminescence; percent of melanotan II response, DMSO zero | AID 540308 | P32245 | activation, % at 8.9 µM;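 active means activation above a per-plate cutoff, the mean activation of sample wells on that plate plus 3 SD, cut at about 8% in these data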
Target sequence (P32245 whole entry, looked up): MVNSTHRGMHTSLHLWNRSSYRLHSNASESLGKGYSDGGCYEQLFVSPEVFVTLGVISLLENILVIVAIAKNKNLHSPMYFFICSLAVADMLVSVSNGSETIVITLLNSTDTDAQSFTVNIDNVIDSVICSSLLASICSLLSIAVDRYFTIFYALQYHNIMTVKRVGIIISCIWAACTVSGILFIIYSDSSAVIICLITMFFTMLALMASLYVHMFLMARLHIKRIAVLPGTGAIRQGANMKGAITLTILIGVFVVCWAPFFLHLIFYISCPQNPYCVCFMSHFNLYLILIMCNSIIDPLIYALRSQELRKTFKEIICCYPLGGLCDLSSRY
MC4R antagonist: blocks human MC4R cAMP signaling; P32245; MC4R-expressing cells, MTII-stimulated cAMP, LANCE TR-FRET; inhibition, % at 6.5 µM; 360,000 compounds, 0.48% hits; AID 540295;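 active means inhibition above its plate's cutoff, the mean of tested wells on that plate plus 3 SD, cut at about 29% in these data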;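 further: 0% = Melanotan II alone and 100% = Melanotan II plus saturating MCL0020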
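material = U2OS cells stably expressing human melanocortin 4 receptor (MC4R) | also added = Melanotan II challenge | dosing = single nominal compound dose of 6.5 µM | detection = TR-FRET with Eu-cAMP and labeled anti-cAMP, 671 nm | replication = singlicate | timing = compound 30 min, challenge 1 h, detection 1 h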
Tb MetRS inh: blocks T. brucei methionyl-tRNA synthetase activity; purified T. brucei MetRS, ATP depletion, Kinase-Glo luminescence; inhibition, % at 11.9 µM; AID 624268; 360,000 compounds, 0.4% hits;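 active means inhibition above a per-plate cutoff of the control wells' mean inhibition plus 3 SD, cut at about 5.5% in these data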;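 further: 0% = DMSO wells median and 100% = median of wells with control inhibitor compound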
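Test system – parasite MetRS enzyme · Reagent – substrates ATP, L-methionine and bulk Escherichia coli tRNA · Doses – 11.9 µM compound single dose, 0.9% DMSO · Times – 15 min enzyme-compound preincubation, 2 h reaction, 10 min detection, 25 °C · Signal – Kinase-Glo luminescence, ATP depletion format · Controls – DMSO-only wells as low control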
TAG inh: triacylglycerol accumulation inhibition. H9c2 cells, Nile Red lipid (TAG) fluorescence; cells loaded with 200 µM oleic acid. inhibition, % at 12.5 µM. 230,000 compounds, 0.66% hits. AID 651582;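 active means pattern-corrected inhibition of lipid staining of at least 50% with the nuclear-stain viability signal not falling by more than 50%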;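 further: 0% = DMSO wells and 100% = triacsin C control wells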
NTR1 agonist: activates human neurotensin receptor 1; AID 493036; P30989; 330,000 compounds, 0.17% hits; NTR1-U2OS beta-arrestin-GFP spot imaging, agonist mode; activation, % at 20 µM;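 active means activation at or above 40% of the spot to cytoplasm intensity ratio, with at least 20 cells analyzed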;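 further: 0% = DMSO without peptide and 100% = 100 nM NTR1 peptide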
The depositor's hits bear a star; . = not tested or not shown.

SMILES	aDG glyco up	MC4R barr agon	MC4R antagonist	Tb MetRS inh	TAG inh	NTR1 agonist
O=c1[nH]c(Cc2ccc(Cl)cc2)nc2ccccc12	-0.2	1.0	3.1	-0.8	-9.7	-1.2
COC(=O)C[C@@H]1CC[C@H](NS(=O)(=O)c2cccc(F)c2)[C@@H](CO)O1	0.1	.	.	-0.7	.	.
CCOC(=O)c1[nH]c2ccc(Cl)cc2c1NC(=O)c1nonc1C	0.1	8.9*	3.7	0.0	.	0.1
C=CS(=O)(=O)c1ccc(Oc2ccc(S(=O)(=O)C=C)cc2)cc1	-0.4	-2.0	14.3	-0.4	.	66.0*
CC(=NNC(=S)N1CC2CCC(CC2)C1)c1cccc(C)n1	-0.1	-0.9	-1.4	-0.4	53.2*	.
COc1cc(C(=O)OCC(=O)NCc2ccc(F)cc2)ccc1OCC(C)C	-0.3	8.3*	-8.2	0.1	1.0	2.2
CCN(CC)CCC(=O)Nc1cccc2c1C(=O)c1ccccc1C2=O	0.1	-3.1	-4.8	-0.3	93.1*	-1.2
COCCn1c(=NC(=O)c2sc3ccccc3c2Cl)sc2cc(S(N)(=O)=O)ccc21	0.4	4.2	25.5	-1.7	.	11.9
Cc1ccc(-c2nc3ccccc3n2C(C)C(=O)NC(C)(C)C)cc1 (centres undefined)	-0.1	.	.	-0.1	.	.
O=C1Nc2ccccc2/C1=C\C(=O)c1ccccc1	0.3	-1.1	-4.2	-1.3	.	15.6
CC(=O)Nc1ccc(CN(C)c2c(C)nc3ccc(C(=O)N(C)Cc4ccco4)cn23)cc1	-0.3	2.3	8.5	-0.2	-16.0	.
O=C(Nc1cccc(-c2nc3cccnc3s2)c1)c1ccc(Cl)nc1	-0.1	8.6*	3.4	-0.4	4.6	2.7
Cc1ccc2nc(-c3ccc(NC(=S)NC(=O)CC(C)C)cc3)sc2c1	0.1	0.4	1.7	-2.0	10.4	0.1
O=C(CSc1ccc(Cl)cc1)Nc1ccc(C2SCCS2)cc1	0.0	9.6*	4.5	0.2	-12.1	0.7
CCN1CCN(Cc2ccc(NC(=O)c3ccc(C)c(NC(=O)c4cncc(-c5cccs5)c4)c3)cc2C(F)(F)F)CC1	-0.6	2.3	5.3	-0.4	116.7*	.
COc1ccccc1OCCn1nc2ccccc2c1OC	0.0	.	.	-0.5	.	.
CC(C)C(C(=O)NCc1ccccc1)N1CCN(c2ccccc2F)CC1 (centres undefined)	0.2	.	.	-0.5	.	.
CCc1nc2c(OCc3cc(Cl)cc(Cl)c3)cccn2c1N(C=O)Cc1ccccc1	0.6	-0.4	2.0	0.9	8.1	.
CCCCCCSc1cccc(-c2nc3cc(C)ccn3c2NC2CCCCC2)c1	3.6	-0.9	-1.8	-0.3	26.6	5.3
CC(C)c1nnc(NC(=O)CC(C)c2ccccc2)s1 (centres undefined)	0.0	-0.3	12.4	-1.7	14.5	1.0
Cc1cc(C)cc(OCC(=O)OC/C(O)=C(\C#N)c2nc3ccccc3[nH]2)c1	0.2	13.6*	-4.6	0.1	.	1.1
O=C(CN1CCC(Cc2ccccc2)CC1)NC(=O)NCc1ccccc1	-0.1	9.6*	8.6	-0.2	.	1.9
Cc1csc2c(=O)sc(NC(=O)c3cccs3)nc12	-0.1	8.5*	-17.2	-0.3	-8.6	1.4
O=C(Nc1cccnc1)c1cc(-c2cccnc2)nc2ccc(Br)cc12	-0.2	1.8	16.4	-0.8	.	9.3
COc1ccc(C(CNC(=O)Nc2ccccc2)N2CCN(C)CC2)cc1 (centres undefined)	-0.4	-0.6	5.3	0.3	.	0.3
SMILES	aDG glyco up	MC4R barr agon	MC4R antagonist	Tb MetRS inh	TAG inh	NTR1 agonist
CN1C(=O)CC2(C)C1=CCc1scnc12 (centres undefined)	0.0	.	.	-1.0	.	.
Cc1ccc2c(c1)c1c(n2CC(O)CNC2CCCC2)CCCC1 (centres undefined)	0.8	6.3	-9.0	-0.4	99.2*	8.7
Cc1ccccc1OCC(=O)Nc1ccc2c(c1)Cc1ccccc1-2	-0.2	28.3*	6.9	-1.1	.	5.9
CCOC(=O)CC1CCCCN1C(=O)c1cc(COc2cccc3cnccc23)on1 (centres undefined)	6.7*	-0.7	9.8	0.4	.	1.5
COc1cc(NC(=O)COc2c(C)cc(C)cc2[N+](=O)[O-])c(OC)cc1Cl	0.0	8.4*	6.9	-0.8	1.7	1.6
CC(C(=O)NC1CCCC1)n1c(C2CCCC2)nc2ccccc21 (centres undefined)	0.1	.	.	-0.6	.	.
O=C(c1ccc(Br)cc1)c1cc([N+](=O)[O-])ccc1N1CCCCC1	-0.8	-2.6	-18.9	-0.3	59.3*	-1.2
COc1cccc(CN2CCN(C(=O)[C@H]3O[C@@H](n4cnc5c(N)ncnc54)[C@H](O)[C@@H]3O)CC2=O)c1	-0.1	.	.	-0.7	.	.
C=CCn1c(SCC(=O)Nc2cc(C)on2)nc2sc3c(c2c1=O)CCCC3	0.1	-2.5	3.0	-0.3	11.5	1.3
O=C(Nc1ccccc1)C1CC2CCC1C2 (centres undefined)	0.0	0.4	14.2	-0.9	14.4	1.0
CCOC(=O)Cc1ccc(Nc2nc(NCc3ccccc3)nc3ccsc23)cc1	1.8	8.5*	9.9	0.6	-12.1	.
COc1cccc(C(NC(C)=O)c2nc(-c3ccc4ccccc4c3)cs2)c1 (centres undefined)	0.2	-2.0	1.6	-0.2	-1.1	.
O=C1Nc2ccccc2-n2nnnc2C1N1CCN(C(=O)c2ccco2)CC1 (centres undefined)	0.0	.	.	-0.5	.	.
COc1ccc(-n2cc(-c3ccccc3)[n+]3c2CCCCC3)cc1	-0.2	-1.8	0.1	-1.0	-24.7	-0.1
Oc1ccccc1/C=N/Nc1nc2ccccc2o1	0.0	1.4	19.5	0.1	62.8*	4.2
Cc1ccc(NC(=O)c2ccc(-c3cc(Cl)ccc3Cl)o2)c(C)c1	0.0	2.4	14.0	-0.1	-38.8	.
c1ccc(Cn2c(-c3ccccc3)nc3nc4ccccc4nc32)cc1	1.6	9.3*	-0.1	-0.5	.	1.6
CC(=O)c1nn(-c2ccccc2)cc1C(=O)c1ccc(Br)cc1	0.1	7.0	0.0	0.1	20.5	-1.0
CCOCCCNc1nc2ccccc2[nH]1	-0.1	-1.2	-0.9	8.2*	-13.2	-0.3
